The nature of data set [1]: Protein binding in human plasma measured after 4 hrs by LC-MS/MS analysis. Format: ADME, cell-free. The conditions noted are these: read-out: PPB (converted).
Data set [2] is described as follows: AUC in Sprague-Dawley rat at 0.5 mg/kg, po administered as single cassette dosing by LC-MS/MS analysis. Format: ADME, organism-based. The conditions noted are these: in vivo. The method, boiled down:
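Rat cassette dosing, 0.5 mg/kg oral; plasma AUC reported.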

The target of data set [3] is T1, Autotaxin (Homo sapiens, UniProt Q13822). Put plainly: Inhibition of recombinant human ATX assessed as reduction in choline release using LPC(16:0) as substrate incubated for 15 hrs. The method, boiled down: (§1)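 Recombinant human ATX with 16:0 LPC as substrate. Single-point inhibition was tested at 30 μM, and IC50 values were determined.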
A short description of data set [4]: Protein binding in rat plasma measured after 4 hrs by LC-MS/MS analysis. The data set is classed as ADME, cell-free. To be noted: read-out: PPB (converted).
The target of data set [5] is T1, Autotaxin. Kind of data set: Inhibition of LysoPLD activity of ATX in human plasma assessed as reduction in choline release using LPC(16:0) as substrate incubated for 15 hrs. Format: cell-free. The method in brief:
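LysoPLD activity in human plasma with 16:0 LPC as substrate; IC50 determined.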

The target in data set [6] is T1, Autotaxin. Put plainly: Selectivity index, ratio of IC50 for LysoPLD activity of ATX in human plasma to IC50 for recombinant human ATX assessed as reduction in choline release using LPC(16:0) as substrate incubated for 15 hrs. The method, boiled down:
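Ratio of two IC50 values. One comes from LysoPLD activity in human plasma. The other comes from purified recombinant human ATX. Both assays use 16:0 LPC as substrate.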

The nature of data set [7]: Octanol/phosphate buffer partition coefficient, LogD of compound at pH 7.4 mixed for 1 hr using benchtop-rotator followed by further incubation for 1 hr by ESI-LC-MS/MS analysis. Format: physicochemical.
The target in data set [8] is T1, Autotaxin. Put plainly: Inhibition of recombinant human ATX assessed as reduction in choline release at 30 uM using LPC(16:0) as substrate incubated for 15 hrs relative to control. The method, boiled down: as §1

pIC50: −log10 of the molar value.

`C[C@]1(C(=O)O)CC[C@H](CC(=O)N2CCc3c(n(Cc4ccc(F)cc4F)c4ncccc34)C2)CC1`: the fraction unbound at 4 h in data set [1] is 0.009; in data set [4], 0.039. The compound also returned an AUC in data set [2] of 677 ng·h/mL. Besides, the pIC50 on Autotaxin [3] was 7.66; at Autotaxin [5], 7.60.

In the case of `CC(C)(CCCC(=O)N1CCc2c(n(Cc3cccc(F)c3)c3ncccc23)C1)C(=O)O`, the pIC50 at Autotaxin [3] is 7.77; on Autotaxin [5], 6.59. In addition, at Autotaxin [6], the Ratio IC50 came out at 15.

Turning to `O=C(C[C@H]1CC[C@@H](C(=O)O)CC1)N1CCc2c(n(Cc3cccc(F)c3)c3ncccc23)C1`, the fraction unbound at 4 h in data set [1] was 0.004. Moreover, at Autotaxin [3], the pIC50 was 7.54. The compound further had a logD at 1 h in data set [7] of 1.45.

For the compound `O=C(C[C@H]1CC[C@@H](C(=O)O)CC1)N1CCc2c(n(Cc3ccc(F)cc3F)c3ncccc23)C1`, the fraction unbound at 4 h in data set [1] was 0.006. For the same compound, the negative logarithm of the IC50 (pIC50) on Autotaxin [3] is 7.72; on Autotaxin [5], 7.80. Also, in data set [7], the logD at 1 h is 1.36.

Take `O=C(C[C@H]1CC[C@H](C(=O)O)CC1)N1CCc2c(n(Cc3cccc(F)c3)c3ncccc23)C1`: the fraction unbound at 4 h in data set [1] was 0.007. For the same compound, on Autotaxin [3], the pIC50 was 7.77. Besides, in data set [7], the logD at 1 h is 1.07.

Take `O=C(O)c1cccc(CC(=O)N2CCc3c(n(Cc4cccc(F)c4)c4ncccc34)C2)c1`: the fraction unbound at 4 h in data set [1] is 0.011. Besides, at Autotaxin [3], the pIC50 is 7.00.

`O=C(CC12CCC(C(=O)O)(CC1)CC2)N1CCc2c(n(Cc3ccc(F)cc3F)c3ncccc23)C1`: the values for the fraction unbound at 4 h in data set [1] and in data set [4] were 0.009 and 0.043, respectively. Besides, the AUC in data set [2] was determined as 472 ng·h/mL. Moreover, the values for the pIC50 on Autotaxin [3] and at Autotaxin [5] were 8.05 and 8.09, respectively.

For `CC(=O)N1CCc2c(n(Cc3ccccc3)c3ncccc23)C1`, the inhibition on Autotaxin [8] came out at 51.6%.

As for `O=C(O)CCCC(=O)N1CCc2c(n(Cc3ccccc3)c3ncccc23)C1`, the pIC50 at Autotaxin [3] was 6.08.

In the case of `O=C(O)CCCCCC(=O)N1CCc2c(n(Cc3ccccc3)c3ncccc23)C1`, the negative-log IC50 (pIC50) at Autotaxin [3] is 6.60.

A word on the AUC: it is the area under the concentration-time curve, a measure of exposure. High values mean more exposure, low ones less exposure. A word on the pIC50: it is −log10 of the IC50, conventionally taken in molar units. The term logD denotes the decadic logarithm of the distribution of all forms, ionised or not, between an organic phase and buffer at a given pH. Lower therefore signals a more hydrophilic compound. By inhibition is commonly meant the drop in the measured response relative to a control, in per cent.
